# This is a sample that favours compounds with a hit; in the whole collection about 2.5% have one here.
# PMI act: activators of human PMI, primary screen, biochemical, fluorescence intensity, near-Km mannose 6-phosphate; Mannose-6-phosphate isomerase (Homo sapiens), P34949; purified human PMI, coupled resazurin fluorescence, 20 min; stronger effect = higher value; 1 = vehicle control, 0 substrate-free wells; 0.005% of 190,000 active; activation factor at 20 µM;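 active means activation factor of 2 or more at 20 µM, relative to plate controls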
# FLuc stim CS: FLuc activators, initial screening, artefact control for FLuc-dependent activation tests, biochemical, ATPlite luminescence; activation factor at 10 µM; ATPlite luciferase biochemical, 10 min; 0 = ATP-free wells, 1 = DMSO control; 200,000 tested, under 10 active; Luciferin 4-monooxygenase (Photinus pyralis), P08659;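 active means luciferase activation factor, scaled between plate controls, of at least 2 with compound at 10 µM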
# Target sequence (P08659 whole entry, looked up): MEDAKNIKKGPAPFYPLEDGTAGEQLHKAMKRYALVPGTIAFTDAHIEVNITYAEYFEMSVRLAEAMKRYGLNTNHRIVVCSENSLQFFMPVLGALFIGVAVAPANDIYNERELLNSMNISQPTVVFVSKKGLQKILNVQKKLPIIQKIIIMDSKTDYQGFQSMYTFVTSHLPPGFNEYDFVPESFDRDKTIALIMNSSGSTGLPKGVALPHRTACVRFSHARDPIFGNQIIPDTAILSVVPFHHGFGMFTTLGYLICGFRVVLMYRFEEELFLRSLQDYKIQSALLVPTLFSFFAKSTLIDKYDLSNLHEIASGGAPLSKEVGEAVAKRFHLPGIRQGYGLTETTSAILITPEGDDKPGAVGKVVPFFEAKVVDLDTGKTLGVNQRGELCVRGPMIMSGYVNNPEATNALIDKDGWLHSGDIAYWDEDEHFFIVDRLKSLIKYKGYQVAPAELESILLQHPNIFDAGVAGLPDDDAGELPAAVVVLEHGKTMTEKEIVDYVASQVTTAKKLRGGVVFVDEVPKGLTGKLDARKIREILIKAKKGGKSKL
#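 Assay system: Luciferase/luciferin detection reagent, cell-free biochemical luciferase assay / Read-out: luciferase activation / Benchmarks: No-ATP low control, compound-free enzyme-plus-ATP high control / Medium: PBS buffer for ATP / Detection: luminescence measurement of luciferase light output / Schedule: 10 min at ambient temperature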
# FLuc inhib CS: firefly luciferase enzyme inhibitors, primary screen, artefact control for luciferase-based inhibitor screens, biochemical, luminescence, ATPLite; Luciferin 4-monooxygenase (Photinus pyralis), P08659; 10 min; inhibition, % at 10 µM; 1.5% of 200,000 active; AID 1006, 2008;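 active means inhibition above about 50% when tested at 10 µM, limit read from the data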
# Diaph act CS: compounds boosting diaphorase resazurin reduction – biochemical, uHTS, resorufin fluorescence, counter-screen for diaphorase-coupled primary assays, primary screen | Diaphorase/resazurin coupled assay, 16 min; stronger effect = higher value; 1 = vehicle wells, 0 = NADH-free wells | activation factor at 20 µM | 0.005% of 190,000 active;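 active means diaphorase activity raised at least twofold by the compound at 20 µM; inactive means activation factor below 2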
#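 Assay system: Purified diaphorase enzyme from Clostridium kluyveri | Amount: Enzyme 0.07 U/mL final | Dosing: Compound 20 µM once, DMSO 1% | Timing: 16 min reaction at room temperature | Detection: Fluorescence, excitation 544 nm and emission 590 nm | Evaluation: Higher resorufin formation from activation or reduction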
# Diaphorase inh: diaphorase inhibitors and chemical oxidizers, primary screen, counter-screen for diaphorase-coupled primary assays, biochemical, uHTS, resorufin fluorescence | diaphorase resazurin-to-resorufin fluorescence, NADH, 16 min; bacterial (C. kluyveri) enzyme, not human | inhibition, % at 20 µM | 0.69% of 190,000 active | AID 1217, 2008;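 active means primary screen inhibition at 20 µM above a set limit, cut at about 50% in these data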;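 further: plate controls were DMSO with full reaction for no effect and wells lacking NADH for full effect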
#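 Benchmarks: positive control wells lacking NADH, neutral wells with DMSO only. System: bacterial diaphorase enzyme (C. kluyveri). Input: 0.14 U/mL diaphorase, enzyme working solution. Detection: resorufin fluorescence, excitation 544 nm, emission 590 nm. Times: 16-min room-temperature incubation before reading.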
# PMI act hi M6P: human PMI activators, high substrate, primary screen, biochemical, fluorescence intensity, near-saturating mannose 6-phosphate. Mannose-6-phosphate isomerase (Homo sapiens), P34949. coupled PMI enzyme assay, resazurin fluorescence, 20 min; stronger effect = higher value; 1 = untreated enzyme, 0 = substrate-free blank. activation factor at 20 µM. 0.34% of 190,000 active. AID 1216, 2008;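 active means activation factor of 2 or more at 20 µM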
#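 test system = human PMI in coupled enzyme assay | medium = HEPES-buffered pH 7.4 with magnesium and detergent | also added = 1.0 mM mannose-6-phosphate substrate with 0.22 mM NADP+ | compound = 20 µM single dose | times = 20 min incubation at room temperature | measured by = resorufin fluorescence (Ex 544/Em 590 nm) from resazurin via diaphorase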
# Active calls of the source: *.
SMILES,PMI act,FLuc stim CS,FLuc inhib CS,Diaph act CS,Diaphorase inh,PMI act hi M6P
CCCOC(=O)c1c(-c2ccc(C)cc2C)csc1NC(=O)C1C2CCC(O2)C1C(=O)O (configuration not stated),1,1.1,-7,0.9,12,0.8
Cc1nn(-c2ccc(F)cc2)c(Cl)c1/C=C/C(=O)OCC(=O)Nc1c(F)c(F)c(F)c(F)c1F,1.1,1.1,-9,1,-1,1
CC(C)(C)Nc1ncnc2c1cnn2-c1ccccc1,0.9,0.3,66*,0.8,18,0.9
CCCCNC(=O)c1cc2ccccc2s1,1,0.8,19,1,3,1.1
COc1ccc(-c2cn3cc(C)ccc3n2)cc1OC,1,0.1,88*,1,-2,1.1
Cc1oc(-c2cccs2)nc1CN1CCC(CO)(CCOc2ccccc2)CC1,0.9,1,-4,1,-3,1
CC(/C=N/NC(=O)c1cccs1)=C\c1ccco1,1.2,0.4,57*,0.8,24,0.6
Cc1ccoc1C(=O)Nc1ccc(CC(=O)O)cc1,0.9,0.4,57*,0.9,14,0.9
COC(=O)c1ccc(OCC(=O)c2ccc(O)cc2O)cc1,0.9,0.3,65*,0.8,25,0.9
CC(C)c1ccccc1OCCNC(=S)NC(=O)c1cccnc1,0.9,1,-4,0.8,20,0.9
O=C(NNC(=S)Nc1cccc2ccccc12)c1cccc(Br)c1,0.9,1,3,0.8,22,1
NC(=O)CNc1n[nH]c(=S)[nH]c1=O,1.3,1,-1,1,-2,1.3
CCOC(=O)C1(Cc2ccccc2)CCN(Cc2cc(OC)c3c(c2)OCO3)CC1,1,1.1,-5,0.9,11,0.9
CCOC(=O)c1c(C)[nH]c(C)c1C(=O)CSc1nnc(-c2ccco2)n1Cc1ccccc1,1,1,-4,1,-2,1.1
O=C(/C=C/c1ccc(O)c(O)c1)c1ccc(S(=O)(=O)N2CCCCCC2)cc1,0.3,1,-4,0.5,52*,0.7
N/C(=N\OC(=O)c1ccc(F)cc1)c1ccc(Br)cc1,1,0.6,36,1.1,-11,1
CCc1ccc(NC(=O)c2cnn3ccccc23)cc1,1,0.2,78*,0.8,21,1
CCOC(=O)c1nn(-c2ccc3c(c2)CCN3C(C)=O)cc1O,0.9,0.4,61*,0.9,14,0.8
COC(=O)c1ccc(Oc2nc(C(N)=O)cc(-c3ccccc3)n2)cc1,0.8,1,-2,0.9,15,0.8
O=C(Nc1ccc2nc(-c3ccccn3)[nH]c2c1)C1CCCCC1,0.8,0.4,63*,0.9,8,0.9
NS(=O)(=O)c1cccc(NC(=O)COC(=O)/C(=C/c2cccs2)c2cccs2)c1,0.9,1,0,0.9,13,1
O=C(NC1CC1)c1cccc(Nc2ccc(-c3ccc4c(c3)OCCO4)nn2)c1,0.8,0.2,83*,0.8,24,0.9
CCOC(=O)c1nn(-c2ccc(Br)cc2)cc1C(=O)c1cccc2ccccc12,0.9,1,-1,0.7,25,0.8
O=C(COc1ccc(CO)cc1Cl)Nc1ccc(F)cc1,1,0.3,72*,1,3,1
COc1ccc(-c2csc(NCc3ccco3)n2)cc1,1,0.3,72*,0.8,16,1
NNc1nc(-c2ccccc2Cl)nc2sc3c(c12)CCCC3,0.8,0.2,82*,0.9,15,0.9
CCOC(=O)c1c(C)oc2c1c(C=NCc1ccccn1)c(O)c1ccccc12,0.4,1,-2,0.4,64*,0.7
COc1cccc(C(=O)Nc2nc3c(s2)CN(C)CC3)c1,0.9,0.4,56*,1,0,0.8

# Screens deposited in PubChem BioAssay by Sanford-Burnham Center for Chemical Genomics.
